In brackets after ≈: the same amount, converted by molar mass. Each block holds one molecule with its values, some of them ahead of it.
What was measured:
[1] = Particle size analysis of micelles by dynamic light scattering; format: physicochemical; conditions: in water, DLS
How it was run: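 Carrier glycoside alone or the solid dispersion powder was dispersed in deionised water and sonicated for 2 min. Volumetric size distribution was measured by dynamic light scattering, and the mean size was taken from 3 replicates.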

[2] = Apparent solubility measurement in deionised water; format: physicochemical; conditions: 37 °C, thermodynamic from solid
How it was run: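 Excess crystalline test compound or its 1:10 solid dispersion was shaken in deionised water at 50 strokes/min and 37 °C for 24 h, then filtered (0.45 µm). Concentration was measured by HPLC: C18 column, 2% glacial acetic acid:methanol (23:77 v/v) at 1 mL/min, detection at 424 nm. Measured in triplicate.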

[3] = Dissolution test in pH 1.2 and pH 6.8 buffers with 0.2% Tween 80; format: physicochemical; conditions: 0.2% Tween 80, 37 °C
How it was run: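 Crystalline compound or solid dispersion, each equivalent to 2 mg test compound, was stirred at 50 rpm and 37 °C in 100 mL phosphate buffer (pH 1.2 or pH 6.8, each with 0.2% Tween 80). Samples were taken at 5, 10, 20, 30, 60, 120, 180, 240 and 300 min, with medium replaced at 37 °C. Samples were filtered (0.45 µm) and analysed by the 424 nm HPLC method.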

[4] = ref [19], cited from earlier work
[5] = above the CMC, previous studies; ref [16–18]; cited from earlier work

- Micelle size (diameter) [1]: ~ 154 nm
- solubility at 24 h [2]: 0.25 µg/mL (≈ 0.679 µM)
- CUR released ([3]; pH 1.2 buffer, in 300 min): 22%
- Dissolution rate (in words) ([3]; pH 6.8 buffer): slow dissolution rate
Molecule: COc1cc(/C=C/C(=O)CC(=O)/C=C/c2ccc(O)c(OC)c2)ccc1O [CUR, Curcumin]

Molecule: COc1cc(C2Oc3cc([C@H]4Oc5cc(O)cc(O)c5C(=O)[C@@H]4O)ccc3OC2CO)ccc1O (stereo partly drawn) [silybin]
- Fold increment of silybin water solubility by Mog-V [4]: 2000 fold
- Water solubility of silybin ([4]; silybin alone): 1 µg/mL
- Water solubility of silybin with Mog-V ([4]; solid dispersion of silybin in Mog-V dissolved in water): 2000 µg/mL

Molecule: α-Glucosyl Stevia [Stevia-G]
- Aggregation number [5]: 12

Molecule: α-Glycosyl Rutin [Rutin-G]
- Aggregation number [5]: 4
